Laboratory results: ChEMBL document CHEMBL5108087, “Synthesis and biological evaluation of paeoveitol D derivatives as new melatonin receptor agonists with antidepressant activities” (RSC Med Chem, 2022)
Activity calls are given as the source filed them. The calls are words filed in the database; no cut-off is given here.

Assays:
[1] = system: Mus musculus; assay: Antidepressant activity in kunming mouse assessed as decrease in DOPAC level in striatum at 160 mg/kg, po measured after 14 days by HPLC-ECD analysis; format: functional, organism-based; conditions: time 14.0 day
Procedure, shortened: (§1)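 Male Kunming mice dosed orally with vehicle or 160 mg kg−1 for 14 days, then killed by cervical dislocation. Brain regions dissected on ice, homogenized in 0.2 M perchloric acid with 0.1 mM EDTA and spun at 4 °C for 20 min. Supernatant analysed by HPLC-ECD at +0.50 V, mobile phase pH 3.0. Amounts given in ng g−1 as mean ± SEM, n = 12.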

[2] = AUC (0 to infinity) in Kunming mouse at 80 mg/kg, po administered as single dose and measured upto 24 hrs; format: ADME, organism-based; parameters: time < 24 hrs, dose 80 mg/kg, route po; conditions: in vivo
[3] = system: Mus musculus; assay: Antidepressant activity in Kunming mouse assessed as decrease in immobility time at 80 mg/kg, po and measured after 14 days by forced swim test relative to control; format: functional; parameters: scale not given: the % may be the effect or the level left; conditions: time 14 day
Procedure, shortened: (§2)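 Male Kunming mice, 15–18 g, given the test compound orally for 14 days. Forced swim then done in a cylinder 25 cm high and 15 cm in diameter, water 10 cm deep at 25 ± 1 °C. Swim lasted 6 min and immobility over the final 4 min was video-scored against the vehicle group.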

[4] = target: T1, Melatonin receptor type 1A (Homo sapiens, UniProt P48039); assay: Agonist activity at human MT1 receptor expressed in HEK293 cells by Fluo-8 based calcium assay; format: functional, cell-based
[5] = system: Mus musculus; assay: Antidepressant activity in Kunming mouse assessed as decrease in immobility time at 160 mg/kg, po and measured after 14 days by forced swim test relative to control; format: functional; parameters: scale not given: the % may be the effect or the level left; conditions: time 14 day; procedure, shortened: as §2
[6] = system: Mus musculus; assay: Antidepressant activity in kunming mouse assessed as decrease in 5-HIAA level in thalamus at 160 mg/kg, po measured after 14 days by HPLC-ECD analysis; format: functional, organism-based; conditions: time 14.0 day; procedure, shortened: as §1
[7] = system: Mus musculus; assay: Antidepressant activity in kunming mouse assessed as decrease in 5-HIAA level in hippocampus at 160 mg/kg, po measured after 14 days by HPLC-ECD analysis; format: functional, organism-based; conditions: time 14.0 day; procedure, shortened: as §1
[8] = system: Mus musculus; assay: Antidepressant activity in kunming mouse assessed as decrease in 5-HIAA level in hypothalamus at 160 mg/kg, po measured after 14 days by HPLC-ECD analysis; format: functional, organism-based; conditions: time 14.0 day; procedure, shortened: as §1
[9] = Subacute toxicity in Kunming mouse assessed as effect on liver structure at 240 mg/kg, po administered for 14 days; format: organism-based; conditions: in vivo, 336 h, time 14 day
Procedure, shortened: (§3)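 Subacute oral study following OECD 425. Animals randomised into two groups of six. Vehicle control received 0.5% CMC-Na orally for 14 consecutive days; the treated group received 240 mg kg−1 body weight orally for 14 consecutive days.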

[10] = system: HEK293T; assay: (§4) Agonist activity at human MT1 N162A mutant receptor transfected in HEK293T cells co-transfected with tet-inducible luciferase reporter plasmid, pCDNA3.1(+)-CMV-betaArrestin2-tev plasmid and TANGO plasmid assessed as shift in concentration response curve incubated for 24 hrs by TANGO-GPCR assay based luminescence plate reader analysis relative to agomelatine; format: cell-based; conditions: filed as agonist
Procedure, shortened: (§5)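 293T cells transiently transfected with tet-inducible luciferase reporter, pCDNA3.1(+)-CMV-bArrestin2-tev and TANGO receptor plasmids (wild-type or point mutant). Next day plated at 20 000 cells/well on poly-L-lysine; drug added day 3. Day 4, Bright-Glo added, 20 min, then luminescence read. Concentration–response curves fitted; data mean ± SD.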

[11] = system: Mus musculus; assay: Antidepressant activity in kunming mouse assessed as increase in 5-HT level in striatum at 160 mg/kg, po measured after 14 days by HPLC-ECD analysis; format: functional, organism-based; conditions: time 14.0 day; procedure, shortened: as §1
[12] = system: Mus musculus; assay: Antidepressant activity in kunming mouse assessed as decrease in DOPAC level in hippocampus at 160 mg/kg, po measured after 14 days by HPLC-ECD analysis; format: functional, organism-based; conditions: time 14.0 day; procedure, shortened: as §1
[13] = system: Mus musculus; assay: Antidepressant activity in kunming mouse assessed as decrease in 5-HIAA level in frontal cortex at 160 mg/kg, po measured after 14 days by HPLC-ECD analysis; format: functional, organism-based; conditions: time 14.0 day; procedure, shortened: as §1
[14] = system: Mus musculus; assay: Antidepressant activity in kunming mouse assessed as decrease in DOPAC level in thalamus at 160 mg/kg, po measured after 14 days by HPLC-ECD analysis; format: functional, organism-based; conditions: time 14.0 day; procedure, shortened: as §1
[15] = Subacute toxicity in Kunming mouse assessed as animal death at 240 mg/kg, po administered for 14 days; format: organism-based; conditions: in vivo, 336 h, time 14 day; procedure, shortened: as §3
[16] = system: Mus musculus; assay: Antidepressant activity in kunming mouse assessed as increase in 5-HT level in hypothalamus at 160 mg/kg, po measured after 14 days by HPLC-ECD analysis; format: functional, organism-based; conditions: time 14.0 day; procedure, shortened: as §1
[17] = target: T2, Melatonin receptor type 1B (Homo sapiens, UniProt P49286); assay: as §4, with “MT2” for “MT1 N162A mutant”, “relative luminescence unit” for “shift in concentration response curve”, “analysis” for “analysis relative to agomelatine”; format: functional, cell-based
T2 sequence (P49286 whole entry): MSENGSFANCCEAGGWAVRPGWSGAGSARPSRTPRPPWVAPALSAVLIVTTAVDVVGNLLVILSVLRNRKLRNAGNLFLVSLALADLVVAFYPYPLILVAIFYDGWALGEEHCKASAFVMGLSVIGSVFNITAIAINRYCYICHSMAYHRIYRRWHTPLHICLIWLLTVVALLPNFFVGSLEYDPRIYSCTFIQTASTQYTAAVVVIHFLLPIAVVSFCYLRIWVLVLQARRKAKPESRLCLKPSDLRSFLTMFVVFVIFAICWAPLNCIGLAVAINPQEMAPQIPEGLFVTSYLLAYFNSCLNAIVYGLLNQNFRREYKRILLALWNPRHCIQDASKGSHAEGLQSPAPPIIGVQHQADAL

[18] = Subacute toxicity in Kunming mouse assessed as effect on lung structure at 240 mg/kg, po administered for 14 days; format: organism-based; conditions: in vivo, 336 h, time 14 day; procedure, shortened: as §3
[19] = system: Mus musculus; assay: Antidepressant activity in kunming mouse assessed as decrease in DOPAC level in hypothalamus at 160 mg/kg, po measured after 14 days by HPLC-ECD analysis; format: functional, organism-based; conditions: time 14.0 day; procedure, shortened: as §1
[20] = system: HEK293T; assay: as §4, with “Q181A” for “N162A”; format: cell-based; conditions: filed as agonist; procedure, shortened: as §5
[21] = system: Mus musculus; assay: Antidepressant activity in Kunming mouse assessed as decrease in immobility time at 80 mg/kg, po administered two times at 1 hrs and 24 hrs and measured at last 4 mins of 6 mins test by forced swim test relative to fluoxetine; format: functional; parameters: scale not given: the % may be the effect or the level left; conditions: time 1444 min, 24.07 h
Procedure, shortened: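 Male Kunming mice, 15–18 g, housed six per cage at 22 ± 1 °C on a 12 h light/dark cycle. Oral dosing 24 h and 1 h before the test. Each mouse placed in a cylinder (25 cm high, 15 cm diameter) holding 10 cm of water at 25 ± 1 °C and made to swim 6 min; immobility over the last 4 min scored by video tracking.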

[22] = system: Mus musculus; assay: Antidepressant activity in kunming mouse assessed as decrease in DOPAC level in frontal cortex at 160 mg/kg, po measured after 14 days by HPLC-ECD analysis; format: functional, organism-based; conditions: time 14.0 day; procedure, shortened: as §1
[23] = target: T1, Melatonin receptor type 1A; assay: as §4, with “MT1” for “MT1 N162A mutant”, “tango arrestin recruitment by measuring maximum activity” for “shift in concentration response curve”; format: functional, cell-based; conditions: filed as agonist
Procedure, shortened: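 Tango arrestin recruitment: 293T cells transiently transfected with a tet-inducible luciferase reporter, CMV-βArrestin2-TEV and TANGO receptor plasmids. On day 2, replated at 20 000 cells per well on poly-L-lysine. Drug added on day 3. On day 4, luciferase reagent added for 20 min and luminescence counted. Curves fitted; data given as mean ± SD.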

T1 sequence (P48039 whole entry): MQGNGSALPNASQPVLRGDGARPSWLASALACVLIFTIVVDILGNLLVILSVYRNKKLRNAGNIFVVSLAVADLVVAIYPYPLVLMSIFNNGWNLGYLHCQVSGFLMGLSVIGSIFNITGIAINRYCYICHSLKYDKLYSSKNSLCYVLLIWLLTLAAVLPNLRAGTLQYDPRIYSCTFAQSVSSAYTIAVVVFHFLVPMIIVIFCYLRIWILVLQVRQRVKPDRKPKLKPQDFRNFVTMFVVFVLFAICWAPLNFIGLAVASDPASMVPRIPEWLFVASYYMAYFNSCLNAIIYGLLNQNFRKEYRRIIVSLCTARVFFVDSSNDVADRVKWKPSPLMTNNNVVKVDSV

With `COc1cc2c(CN3CCN(C)CC3)coc2cc1C` the Activity [1] was “Active”, the AUC [2] was 5620 ng·h/mL and the Activity [3] was 26%. The EC50 [4] was 330 µM, the Activity [5] was 28% and the Activity [6] was “Active”. For the same compound, the Activity [7] was “Active”, the Activity [8] was “Active” and the Activity [9] was “Non-Toxic”. For the same compound, the Activity [10] was “Active”, the Activity [11] was “Active” and the Activity [12] was “Active”. The Activity [13] was “Active”, the Activity [14] was “Active” and the Activity [15] was “Non-Toxic”. The Activity [16] was “Active”, the EC50 [17] was 299 µM and the Activity [18] was “Non-Toxic”. For the same compound, the Activity [19] was “Active”, the Activity [20] was “Active” and the Activity [21] was 26%. For the same compound, the Activity [22] was “Active” and the Emax [23] was 57%.
